From ChEMBL document CHEMBL1132560, “N-Substituted 2-(2,6-dinitrophenylamino)propanamides: novel prodrugs that release a primary amine via nitroreduction and intramolecular cyclization” (J Med Chem, 1999) come the findings set out here.

Assay [1] in a line: 4-methoxyaniline yield was measured from 4 fold reduced forms of compound at pH 4. In a few lines:
(§1)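 Anaerobic aqueous solutions with 0.5 M 2-propanol were γ-irradiated to deliver a set number of molar equiv of reducing species (e⁻aq, (CH₃)₂C•OH), at room temperature. pH 7.4 runs used 0.01 M phosphate, pH 4.0 runs 0.01 M formate. […] Released 4-methoxyaniline was quantified by C-18 HPLC with diode-array detection.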

Assay [2] is described as follows: 4-methoxyaniline yield was measured from 8 fold reduced forms of compound at pH 4. The method in brief:
as §1

Assay [3] is described as follows: 4-methoxyaniline yield was measured from 4 fold reduced forms of compound at pH 7.4. The method in brief: as §1
Assay [4] in a line: 4-methoxyaniline yield was measured from 8 fold reduced forms of compound at pH 7.4. The method in brief:
as §1

In a further assay the test system is SK-OV-3. Briefly: Cytotoxicity on SKOV3 cell growth (reduce cell number by 50%). Particulars: Homo sapiens. The assay is classed as functional, cell-based. The method in brief:
(§2)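 Cells in αMEM with 5% FBS plus penicillin/streptomycin were seeded per well at 200 (AA8), 300 (UV4), 75 (EMT6) or 600 (SKOV3) cells and grown 24 h. Drugs came from DMSO stocks (final DMSO <1%), pH 7.4. Exposure was aerobic for 4 h, followed by washing, 4–5 days further growth and methylene blue staining. IC₅₀ was set as 50% growth inhibition relative to same-plate controls. Mean ± SEM of 3–5 experiments.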

A further assay deals with EMT6. In words: Cytotoxicity on EMT6 cell growth (reduce cell number by 50%). The assay is classed as functional, cell-based. Particulars: Mus musculus. In a few lines:
as §2

The test system of assay [5] is UV4. In words: Cytotoxicity on UV4 cell growth (reduce cell number by 50%). The assay is classed as functional, cell-based. Particulars: Cricetulus griseus. In a few lines:
as §2

The next assay has as its system CHO-AA8. Briefly: Cytotoxicity on AA8 cell growth (reduce cell number by 50%). The assay is classed as functional, cell-based. Particulars: Cricetulus griseus. The method in brief:
as §2

In assay [6] the test system is UV4. In words: Compound's concentration to reduce plating efficiency of UV4 cells to 10% controls under aerobic conditions of 20% oxygen. The assay is classed as functional. The method in brief:
(§3)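 UV4 cells were grown to early plateau phase in spinner flasks and resuspended in fresh medium. Cells and drug in medium were pre-gassed for 1 h with 5% CO₂ in air (20% O₂) or in N₂. Cells at 10⁶/mL were then exposed for 1 h with continuous gassing and assayed clonogenically. C₁₀ is the concentration giving 10% surviving fraction; hypoxic selectivity is the ratio of aerobic to N₂ C₁₀. Mean ± SEM of 3 experiments.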

Assay [7] has as its system UV4. Briefly: Compound concentration to reduce plating efficiency of UV4 cells to 10% controls under aerobic conditions of 20% oxygen to that under […]. Format: functional. The method in brief: as §3
Assay [8] in a line: 4-methoxyaniline yield was measured from 8 fold reduced forms of compound at 4. In a few lines:
as §1

Assay [9] can be described thus: 4-methoxyaniline yield was measured from 4 fold reduced forms of compound at 4. The method in brief: as §1

Consider `COc1ccc(NC(=O)CN(C)c2c([N+](=O)[O-])cc(C(=O)NCCO)cc2[N+](=O)[O-])cc1`, for which the Release turned out to be 80% in assay [1] and 100% in assay [2].

As for `COc1ccc(NC(=O)C(C)Nc2c([N+](=O)[O-])cc(C(=O)NCC(O)CO)cc2[N+](=O)[O-])cc1` (stereo unspecified), the Release in [3] and in assay [4] was 92% throughout.

In the case of `COc1cc2cc(C(=O)N3CC(CCl)c4c3cc(N)c3ccccc43)[nH]c2c(OC)c1OC` (stereo unspecified), the IC50 – broadly, the concentration at which inhibition is half-maximal – with SK-OV-3 came to 1 nM; in the assay on EMT6, 0.27 nM; in the assay with UV4 [5] it was 0.29 nM; with CHO-AA8 it was 0.46 nM. The C10 in the assay with UV4 [6] worked out at 3.4 nM; in the assay on UV4 [7] it was 1.1 air/N2.

In the case of `COc1ccc(NC(=O)C(C)(C)Nc2c([N+](=O)[O-])cc(C(=O)NCCO)cc2[N+](=O)[O-])cc1`, the Release in assay [3] and in assay [4] was 90% in each case.

Turning to `COc1cc2cc(C(=O)N3CC(CCl)c4c3cc(NC(=O)C(C)Nc3c([N+](=O)[O-])cc(C(=O)NCCN(C)C)cc3[N+](=O)[O-])c3ccccc43)[nH]c2c(OC)c1OC` (stereo unspecified), the IC50 in the assay with SK-OV-3 was determined as 87 nM; with EMT6, 41 nM; in the assay on UV4 [5] it was 53 nM; in the assay on CHO-AA8 it was 95 nM. Also, the C10 in the assay with UV4 [6] came out at 490 nM; with UV4 [7], 1.8 air/N2.

On to `COc1ccc(NC(=O)C(C)Nc2c([N+](=O)[O-])cc(C(=O)NCCO)cc2[N+](=O)[O-])cc1` (stereo unspecified), for which the Release was 97% in [8], 97% in assay [9], 77% in [3] and 77% in [4].

As for `COc1ccc(NC(=O)CNc2c([N+](=O)[O-])cc(C(=O)NCCO)cc2[N+](=O)[O-])cc1`, the Release in assay [1] was 83%; in assay [2] it was 83%; in assay [3], 69%; in assay [4], 69%.

For the compound `CC(Nc1c([N+](=O)[O-])cc(C(=O)NCCN(C)C)cc1[N+](=O)[O-])C(=O)Nc1ccc(N(CCCl)CCCl)cc1` (stereo unspecified), the IC50 in the assay with SK-OV-3 is 1300 nM; in the assay on EMT6 it was 1300 nM; in the assay on UV4 [5] it was 3000 nM; in the assay on CHO-AA8, 10500 nM. For the same compound, the figures for the C10 in the assay on UV4 [6] and with UV4 [7] were 2100 nM and 1.3 air/N2, respectively.

As for `COc1ccc(NC(=O)C(C)Nc2c([N+](=O)[O-])cc(C(=O)NCCN(C)C)cc2[N+](=O)[O-])cc1` (stereo unspecified), the Release in [3] and in assay [4] was 89% in each case.

As to `COc1ccc(NC(=O)C(C)N(C)c2c([N+](=O)[O-])cc(C(=O)NCCO)cc2[N+](=O)[O-])cc1` (stereo unspecified), the Release turned out to be 80% in assay [1] and 94% in [2].
